# In the library only some 1.9% were active in any assay of this set; here they are far more common.
# UCH37 DUB inh: blocks the human deubiquitinase UCH37; hit rate 0.33% among 330,000; Q9Y5K5; inhibition, % (concentration not given with the values); purified proteasome/UCH37, Ub-AMC cleavage fluorescence;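 active = mean inhibition over replicate wells above about 20%, limit read from the data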;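 also: 0% = compound-free wells with enzyme and 100% = wells lacking proteasome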
# Target sequence (Q9Y5K5 whole entry, looked up): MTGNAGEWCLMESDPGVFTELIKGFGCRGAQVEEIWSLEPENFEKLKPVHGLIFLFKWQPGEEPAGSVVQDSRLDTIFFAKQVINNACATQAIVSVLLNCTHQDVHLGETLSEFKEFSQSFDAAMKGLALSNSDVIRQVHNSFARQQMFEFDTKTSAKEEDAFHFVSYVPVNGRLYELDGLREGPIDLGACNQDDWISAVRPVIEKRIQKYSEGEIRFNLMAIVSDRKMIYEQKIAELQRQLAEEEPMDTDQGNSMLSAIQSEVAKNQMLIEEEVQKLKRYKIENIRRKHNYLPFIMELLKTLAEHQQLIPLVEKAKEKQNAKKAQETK
#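 assay system = human UCH37 enzyme supplied as purified proteasome complex | amount = proteasome at 0.15 nM in the dispensed enzyme solution | schedule = 30 min compound-proteasome preincubation then 25 min substrate reaction, room temperature | measured by = fluorescence, ex 355 nm, em 460 nm | benchmarks = no-proteasome wells (full inhibition) and compound-free wells (no inhibition)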
# PG9 Ab binder: PG9 antibody binding by small molecule; hit rate 0.43% among 360,000; inhibition, % at 6.7 µM; TR-FRET gp120-PG9 antibody binding; AID 624416; in the data active = inhibition above about 8.5%
# NR1D1 modulator: Rev-erb alpha (human) modulation. AID 1259318. hit rate 0.79% among 370,000. Rev-erbα–FITC-DNA binding, fluorescence polarization, 90 min. P20393. activity, % at 10 µM;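 active = activity above about 14%, limit read from the data; passing the limit was not always enough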;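 also: 0% = DMSO wells with 35 nM protein and 100% = DMSO wells with 750 nM protein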
# beta cell repl: induces beta-cell replication in MIN6 cells. MIN6 cells proliferation, ATPlite luminescence, 48 h; cells starved in 0.2% serum; 100% = growth in 10% serum. proliferation, % at 10 µM. hit rate 0.29% among 330,000. AID 2380;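 active = compounds whose signal lies at least 3.5 SD above the mean of all wells on their plate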;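 also: 0% = DMSO-treated cells in low-serum medium and 100% = 10% serum control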
# Yeast superoxide: caloric restriction mimetics inhibiting age-related superoxide in yeast | hit rate 0.18% among 330,000 | superoxide response (% of plate mean), % at 10 µM | S. cerevisiae aged cells, superoxide DHE fluorescence; hits give low values;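 active = superoxide response under a set limit, about three screen SD below normal, cut at about 65% in these data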;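 also: yeast aged for seven days with compound at 30 °C before DHE staining; 100% = average MFI of all compound-treated wells on the plate with controls excluded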
# Rce1 inh: inhibitors of yeast Ras-converting enzyme | Q03530 | yeast membranes, quenched prenylated peptide cleavage fluorescence | calls only | hit rate 0.27% among 290,000;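 active = fall in fluorescence gain of 50% or more versus controls, with final raw signal at or below 3038400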;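 also: plate controls were neutral control wells for no effect and wells lacking membranes for full effect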
# Target sequence (Q03530 whole entry, looked up): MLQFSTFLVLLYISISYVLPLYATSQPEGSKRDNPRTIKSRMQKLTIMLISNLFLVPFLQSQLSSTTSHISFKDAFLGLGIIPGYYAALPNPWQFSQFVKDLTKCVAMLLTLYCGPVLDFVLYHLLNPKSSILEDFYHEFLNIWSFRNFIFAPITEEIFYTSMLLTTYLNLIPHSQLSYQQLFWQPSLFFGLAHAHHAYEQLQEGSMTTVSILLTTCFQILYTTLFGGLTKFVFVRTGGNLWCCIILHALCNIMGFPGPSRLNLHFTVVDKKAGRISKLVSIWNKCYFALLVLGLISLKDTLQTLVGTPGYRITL
# Superoxide pick: confirmation of caloric restriction mimetics inhibiting yeast age-related superoxide; shares compounds with Yeast superoxide; S. cerevisiae aging, superoxide DHE fluorescence; hits give low values; superoxide response (% of plate), % at 10 µM; hit rate 1% among 850; AID 434994;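 active = superoxide signal below 65% of the plate average of sample wells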;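 also: cells aged with compound for 7 days at 30 degrees C before staining; 100% equals mean DHE fluorescence of all compound wells on the plate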
# DHE counter: DHE fluorescence interference, counter-screen artifact | AID 435000 | S. cerevisiae BY4741, flow cytometry; hits give low values | shares compounds with Yeast superoxide | 850 tested, under 10 active | fluorescence response, % at 10 µM;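 active = fluorescence response below 15%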;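 also: percent of the mean fluorescence averaged over all compound wells on the plate; lower means stronger quenching of DHE signal or ROS scavenging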
# The depositor's hits bear a star; i = inactive; . = no result shown.
SMILES,UCH37 DUB inh,PG9 Ab binder,NR1D1 modulator,beta cell repl,Yeast superoxide,Rce1 inh,Superoxide pick,DHE counter
COc1ccc(C)cc1NC(=O)CSc1ccc(-c2ccccn2)nn1,4,0,-1,-1,131,i,122,93
COc1ccccc1Sc1ccccc1C=NNC(N)=O,4,.,.,.,.,.,.,.
COc1cccc(-c2nc(N3CCCCC3)c3ccccc3n2)c1O,7,1,0,-5,101,.,.,.
CCN(CC)c1ccc(C=NNC(=O)c2ccccn2)cc1,5,.,.,.,.,.,.,.
O=C1/C(=C/c2cccnc2)CCC/C1=C\c1cccnc1,7,-3,4,.,65*,.,104,87
CCn1c(C)nc2cc(C(=O)NN=Cc3ccc(N4CCOCC4)cc3)ccc21,-15,.,.,.,.,.,.,.
CCCCOc1ccc(-c2cc(C(=O)NNC(=S)NCC)c3ccccc3n2)cc1,-57,.,6,-6,62*,i,123,106
CCOC(=O)N1CCN(Cc2nc(-c3cccc(C)c3)no2)CC1,1,0,2,0,64*,.,110,109
Br/C(C=NN1CCN(Cc2ccccc2)CC1)=C\c1ccccc1,2,.,.,.,.,.,.,.
Cc1ccccc1NC(=O)CSc1ccc(-c2ccc(-n3cccn3)cc2)nn1,0,0,-3,-5,119,i,99,96
Cc1cc([N+](=O)[O-])ccc1NC(=O)C(C)N1CCN(c2ccccn2)CC1 (centres undefined),4,-1,-4,2,116,i,84,96
O=C(Cn1cnc2ccccc21)N/N=C/c1ccccn1,.,-4,4,-3,21*,i,101,111
Cc1ccc(CSc2ncnc3onc(C)c23)cc1,8,2,6,0,58*,i,112,111
CC1(C)CSC(=S)N1S(=O)(=O)c1ccccc1,5,-2,-4,-3,58*,i,102,93
COc1cc(OC)c(OC)cc1C=NNC(=O)c1ccc(=O)n(C)c1,14,.,.,.,.,.,.,.
O=C(CCS(=O)(=O)c1ccccc1)N(CCCN1CCOCC1)c1nc2ccccc2s1,0,1,11,-7,107,i,.,.
O=C(c1cccnc1)N1CCN(c2ccccc2Cl)CC1,.,.,.,-1,97,i,117,91
Cc1ccc(-c2nnc(Nc3ccccc3)c3ccccc23)cc1S(=O)(=O)NCC1CCCO1 (centres undefined),-7,3,1,-4,85,i,98,102
C(#Cc1ccccc1)C[N+]1(CC#Cc2ccccc2)CCCC1,8,-1,3,-5,100,i,.,.
CC1(C(=O)NN=Cc2ccc([N+](=O)[O-])o2)CC1(Br)Br (centres undefined),10,.,.,.,.,.,.,.
Cc1ccccc1S(=O)(=O)NCC1CCCO1 (centres undefined),1,-3,5,-2,102,i,.,.
OC(c1ccc(F)cc1)c1nc(-c2ccc(Cl)cc2)cs1 (centres undefined),.,0,-5,.,.,.,.,.
COc1ccc(S(=O)(=O)Nc2cc(Cl)ccc2OC)cc1,-1,1,7,.,89,i,109,108
COc1cccc(-c2cc3nc(-c4ccccc4)cc(=O)n3[nH]2)c1,-61,-2,0,-6,89,i,91,96
CCC(CO)Oc1cc(NCc2ccc(O)cc2)c2ncn(C(C)C)c2c1 (centres undefined),1,-3,1,1,65*,.,83,91
SMILES,UCH37 DUB inh,PG9 Ab binder,NR1D1 modulator,beta cell repl,Yeast superoxide,Rce1 inh,Superoxide pick,DHE counter
CCN(CC)S(=O)(=O)c1cccc(C(=O)NN=C2CC(=O)CC(C)(C)C2)c1,7,.,.,.,.,.,.,.
O=C(CN1CCN(c2ccccn2)CC1)Nc1ccc(F)c(F)c1,1,0,-1,-2,96,i,90,88
Cc1nn(C)cc1C=NNC(=O)C1(O)c2ccccc2-c2ccccc21,4,.,.,.,.,.,.,.
CCCCC(=O)NN=Cc1cc([N+](=O)[O-])ccc1N1CCOCC1,9,.,.,.,.,.,.,.
COc1cc(SC)ccc1C(=O)N1CCN(c2ccccc2)CC1,3,0,1,-3,94,i,102,99
O=C(c1cccc(F)c1)N1CCCN(C(=O)c2cccc(F)c2)CC1,-1,0,-2,0,103,i,.,.
COc1ccccc1NS(=O)(=O)c1cccc(C(=O)NN=Cc2c(CO)cnc(C)c2O)c1,-63,.,.,.,.,.,.,.
CC1CCN(S(=O)(=O)c2ccc(C(=O)Nc3nnc(-c4ccccn4)o3)cc2)CC1,6,0,-4,-3,94,i,96,99
COc1ccc(C=NNC(=S)NCc2ccccc2)cc1OC,4,.,.,.,.,.,.,.
O=C1CSC(c2cn(-c3ccccc3)nc2-c2cc3ccccc3o2)N1Cc1ccccc1 (centres undefined),-9,-1,3,-5,76,i,.,.
Cc1cc(C)c(NC(=O)CN2CCN(c3ccccn3)CC2)c(C)c1,0,-2,-1,-3,99,i,105,101
CCOC(=O)NC(=O)/C(C#N)=N/Nc1ccc(F)cc1,.,-2,-5,0,81,i,107,112
Cc1ccccc1NC(=O)CSc1nnnn1C,6,-2,-2,1,60*,i,101,94
CC(=O)CSc1nc2ccc(Nc3nc(N4CCOCC4)nc(N4CCOCC4)n3)cc2s1,4,-3,2,0,60*,i,101,103
O=C(c1cccc(F)c1)N1CCN(c2cccc(Cl)c2)CC1,2,-1,2,-2,92,i,96,92
Cc1cccc(CN2C(=O)CCSc3ccc(Cl)cc32)c1,2,-1,-1,-3,65*,i,84,96
CC(=O)Nc1cc2c(cc1NC(=O)Cn1nc(-c3ccccc3F)ccc1=O)OCCO2,6,3,-4,0,62*,i,100,110
COc1ccc(/C=C\C(=O)NCC(=O)NN=Cc2cccc(OC)c2O)cc1,1,.,.,.,.,.,.,.
NNC(=O)Cn1c2ccccc2c2ccccc21,4,1,1,-1,105,i,105,90
Cc1nc2cc(-c3ccccc3)[nH]n2c(=O)c1C,-13,1,-1,0,96,i,94,93
COc1ccc(/C=C/c2ccncc2)cc1OC,-17,0,5,0,98,.,.,.
COc1cccc(NC(=O)CCS(=O)(=O)c2ccc(Br)cc2)c1,6,1,0,-5,50*,i,102,106
COc1ccc(Cl)cc1C(=O)NCc1cnn(C)c1C,3,-1,0,-1,65*,i,107,100

# Screening results: PubChem, several laboratories
